According to ChEMBL document CHEMBL1770091, “Synthesis and biological evaluation of benzyl styrylsulfonyl derivatives as potent anticancer mitotic inhibitors” (Bioorg Med Chem Lett, 2011):

Key:
HCT-116 = experiment: Cytotoxicity against human HCT116 cells after 72 hrs by MTT assay; assay type: functional; conditions: HCT-116, 72 h
Summary of the method: (§1)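 Standard 72-h MTT cytotoxicity assay, reported as GI50. Cancer lines were run alongside non-transformed MRC-5 lung fibroblasts.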

[1] = Cytotoxicity against human MDA468 cells after 72 hrs by MTT assay; assay type: functional; conditions: MDA-MB-468, 72 h
Summary of the method: (§2)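 MDA-468 cells were exposed to compound for 24, 48 or 72 h and growth inhibition was read by MTT assay. GI50 is the mean ± s.d. of three independent assays.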

MCF7 [2] = experiment: Cytotoxicity against human MCF7 cells after 72 hrs by MTT assay; assay type: functional; conditions: MCF7, 72 h; summary of the method: as §1
T47D [3] = experiment: Cytotoxicity against human T47D cells after 72 hrs by MTT assay; assay type: functional; summary of the method: as §1
[4] = Cytotoxicity against human MRC5 cells after 72 hrs by MTT assay; assay type: cell-based; summary of the method: as §1
[5] = Cell cycle arrest in human MDA468 cells assessed as accumulation at G2/M phase at 0.5 uM after 20 hrs by flow cytometry; assay type: functional, cell-based; conditions: MDA-MB-468
Summary of the method: (§3)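 Cells in exponential growth seeded at 4×10^5, incubated overnight at 37 °C in humidified 5% CO2, then exposed to compound for 20 h. Cells collected, washed once in cold PBS, resuspended in hypotonic fluorochrome solution, and analysed for cell-cycle distribution (% G2/M DNA content) by flow cytometry. Mean ± s.d. of three independent experiments; DMSO vehicle control.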

MCF7 [6] = experiment: Metabolic stability of the compound in human MCF7 cells at 1 uM; assay type: ADME, cell-based; conditions: mcf7, 1 µM
[7] = Cytotoxicity against human MDA468 cells after 48 hrs by MTT assay; assay type: functional; conditions: MDA-MB-468, 48 h; summary of the method: as §2
[8] = Cytotoxicity against human MDA468 cells after 24 hrs by MTT assay; assay type: functional; conditions: MDA-MB-468, 24 h; summary of the method: as §2
MRC5 [9] = experiment: Metabolic stability of the compound in human MRC5 cells at 1 uM; assay type: ADME, cell-based; conditions: mrc5, 1 µM
[10] = Cell cycle arrest in human MDA468 cells assessed as accumulation at G2/M phase at 1 uM after 20 hrs by flow cytometry; assay type: functional, cell-based; conditions: MDA-MB-468; summary of the method: as §3
MDA-MB-468 = experiment: Induction of apoptosis in human MDA468 cells assessed as appearance of apoptotic bodies after 20 hrs by annexinV/propidium iodide staining; assay type: functional, cell-based
Summary of the method: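 After overnight culture, 4×10^5 cells per well were treated with compound at 0.5, 1 and 10 μM for 20 h. Apoptosis was measured by annexin V/PI double staining and flow analysis, scored as early (annexin V-positive) plus late (annexin V- and PI-positive) apoptotic cells. Mean ± s.d. of three independent experiments versus DMSO vehicle control.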

MRC5 [11] = experiment: Ratio of GI50 for human MRC5 cells to GI50 for human MDA468 cells
Summary of the method: (§4)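 Selectivity was calculated as GI50 in non-transformed MRC-5 fibroblasts divided by GI50 in each cancer line. All GI50 values came from 72-h MTT assays.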

T47D [12] = experiment: Ratio of GI50 for human MRC5 cells to GI50 for human T47D cells; summary of the method: as §4
MRC5 [13] = experiment: Ratio of GI50 for human MRC5 cells to GI50 for human MCF7 cells; summary of the method: as §4
MRC5 [14] = experiment: Ratio of GI50 for human MRC5 cells to GI50 for human HCT116 cells; summary of the method: as §4

Compound COc1ccc(CS(=O)(=O)CC(=O)Nc2ccccc2)cc1[N+](=O)[O-] has a GI50 (HCT-116) of over 30 µM, a GI50 [1] of over 30 µM and a GI50 (MCF7 [2]) of over 30 µM. The GI50 (T47D [3]) was over 30 µM and the GI50 at 72 h [4] was over 30 µM.

Compound COc1ccc(CS(=O)(=O)CC(=O)Nc2c(C)cc(C)cc2C)cc1N has a GI50 (HCT-116) of over 30 µM, a GI50 [1] of over 30 µM and a GI50 (MCF7 [2]) of over 30 µM. It also gave a GI50 (T47D [3]) of over 30 µM and a GI50 at 72 h [4] of over 30 µM.

Compound COc1ccc(OC)c(NC(=O)CS(=O)(=O)Cc2ccc(OC)c([N+](=O)[O-])c2)c1 has a GI50 (HCT-116) of over 30 µM, a GI50 [1] of over 30 µM and a GI50 (MCF7 [2]) of over 30 µM. The GI50 (T47D [3]) was over 30 µM and the GI50 at 72 h [4] was over 30 µM.

With COc1cc(OC)c(/C=C/S(=O)(=O)Cc2ccc(OC)c(N)c2)c(OC)c1 the GI50 (HCT-116) was under 0.01 µM, the GI50 [1] was 0.03 µM and the GI50 (MCF7 [2]) was under 0.01 µM. It also gave a GI50 at 72 h [4] of 0.08 µM.

With COc1cc(OC)c(/C=C/[S+]([O-])Cc2ccc(OC)c(N)c2)c(OC)c1 (configuration not stated) the GI50 (HCT-116) was under 0.01 µM, the GI50 [1] was under 0.01 µM and the Activity [5] was 77%. The Stability (MCF7 [6]) was “Stable”, the GI50 (MCF7 [2]) was under 0.01 µM and the GI50 (T47D [3]) was 0.06 µM. For the same compound, the GI50 at 72 h [4] was over 30 µM, the GI50 [7] was 0.137 µM and the GI50 [8] was 0.559 µM. For the same compound, the Stability (MRC5 [9]) was “Stable”, the Activity [10] was 85% and the Activity (MDA-MB-468) was “Dose-dependent effect”.

COc1ccc(CS(=O)(=O)/C=C/c2ccc(OC)c(OC)c2OC)cc1N showed a GI50 (HCT-116) of 5.31 µM, a GI50 [1] of 3.48 µM and a GI50 (MCF7 [2]) of 5.95 µM. It also gave a GI50 (T47D [3]) of 5.9 µM and a GI50 at 72 h [4] of over 30 µM.

With COc1ccc(CS(=O)(=O)/C=C/c2c(OC)cccc2OC)cc1[N+](=O)[O-] the GI50 (HCT-116) was 10.2 µM, the GI50 [1] was 5.46 µM and the GI50 (MCF7 [2]) was 13.7 µM. For the same compound, the GI50 (T47D [3]) was over 30 µM and the GI50 at 72 h [4] was over 30 µM.

Work on COc1cc(OC)c(/C=C/S(=O)(=O)Cc2ccc(OC)c(NC(C)=O)c2)c(OC)c1 yielded a GI50 (HCT-116) of 0.15 µM, a GI50 (MCF7 [2]) of 0.35 µM and a GI50 at 72 h [4] of 0.81 µM.

For COc1cc(OC)c(/C=C/S(=O)(=O)Cc2ccc(OC)c([N+](=O)[O-])c2)c(OC)c1, the GI50 (HCT-116) was 0.66 µM, the GI50 (MCF7 [2]) was 0.88 µM and the GI50 at 72 h [4] was 2.91 µM.

Work on COc1ccc(CS(=O)(=O)/C=C/c2c(OC)cccc2OC)cc1N yielded a GI50 (HCT-116) of 0.02 µM, a GI50 [1] of 0.06 µM and a RatioGI50 (MRC5 [11]) of under 280. It also gave a GI50 (MCF7 [2]) of 0.04 µM, a RatioGI50 (T47D [12]) of under 280 and a GI50 (T47D [3]) of 0.05 µM. For the same compound, the GI50 at 72 h [4] was 17.1 µM, the RatioGI50 (MRC5 [13]) was under 280 and the RatioGI50 (MRC5 [14]) was under 280.

Compound COc1ccc(CS(=O)(=O)CC(=O)Nc2c(C)cc(C)cc2C)cc1[N+](=O)[O-] has a GI50 (HCT-116) of 7.91 µM, a GI50 [1] of over 30 µM and a GI50 (MCF7 [2]) of over 30 µM. It also gave a GI50 (T47D [3]) of over 30 µM and a GI50 at 72 h [4] of 28 µM.

In the case of COc1cc(/C=C/S(=O)(=O)Cc2ccc(OC)c(N)c2)cc(OC)c1, the GI50 (HCT-116) is reported as 0.54 µM, the GI50 [1] is reported as 0.52 µM and the RatioGI50 (MRC5 [11]) is reported as under 80. The GI50 (MCF7 [2]) was 0.49 µM, the RatioGI50 (T47D [12]) was under 80 and the GI50 (T47D [3]) was 0.53 µM. The GI50 at 72 h [4] was over 30 µM, the RatioGI50 (MRC5 [13]) was under 80 and the RatioGI50 (MRC5 [14]) was under 80.

In the case of COc1cc(/C=C/S(=O)(=O)Cc2ccc(OC)c([N+](=O)[O-])c2)cc(OC)c1, the GI50 (HCT-116) is reported as over 30 µM, the GI50 [1] is reported as 16.5 µM and the GI50 (MCF7 [2]) is reported as over 30 µM. The GI50 (T47D [3]) was over 30 µM and the GI50 at 72 h [4] was over 30 µM.

For COc1cc(OC)c(NC(=O)CS(=O)(=O)Cc2ccc(OC)c([N+](=O)[O-])c2)c(OC)c1, the GI50 (HCT-116) was 18.8 µM, the GI50 [1] was over 30 µM and the GI50 (MCF7 [2]) was over 30 µM. The GI50 (T47D [3]) was over 30 µM and the GI50 at 72 h [4] was over 30 µM.

With COc1ccc(CS(=O)(=O)CC(=O)Nc2ccccc2)cc1N the GI50 (HCT-116) was over 30 µM, the GI50 [1] was over 30 µM and the GI50 (MCF7 [2]) was over 30 µM. It also gave a GI50 (T47D [3]) of over 30 µM and a GI50 at 72 h [4] of over 30 µM.

COc1cc(OC)c(/C=C/S(=O)(=O)Cc2ccc(OC)c(NCC(=O)O)c2)c(OC)c1 [RIGOSERTIB] showed a GI50 (HCT-116) of 0.05 µM, a GI50 [1] of 0.02 µM and an Activity [5] of 58%. For the same compound, the Stability (MCF7 [6]) was “Stable”, the GI50 (MCF7 [2]) was 0.05 µM and the GI50 (T47D [3]) was under 0.01 µM. The GI50 at 72 h [4] was 0.71 µM, the GI50 [7] was 0.302 µM and the GI50 [8] was 0.601 µM. The Stability (MRC5 [9]) was “Stable”, the Activity [10] was 84% and the Activity (MDA-MB-468) was “Dose-dependent effect”.

COc1ccc(CS(=O)(=O)/C=C/c2ccc(OC)c(OC)c2OC)cc1[N+](=O)[O-] showed a GI50 (HCT-116) of 27.9 µM, a GI50 [1] of 21.9 µM and a GI50 (MCF7 [2]) of over 30 µM. It also gave a GI50 (T47D [3]) of over 30 µM and a GI50 at 72 h [4] of over 30 µM.
